# An excerpt weighted towards active compounds, which were near 2.9% of everything screened.
# Kir21 inh: Kir2.1 (mouse) channel inhibition. P35561. HEK293-Kir2.1, FluxOR thallium flux fluorescence; stronger effect = lower value. B-score at 10 µM. 310,000 compounds, 0.85% hits. AID 1672;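 active = fluorescence ratio B-score at or below minus 3 SD of library scores, with starting-brightness B-score within 2 SD, cut at about -4.2 in these data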;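 note: channel flux triggered by added potassium and thallium sulfate stimulus; B-score of peak minus minimum fluorescence over baseline after thallium stimulus; more negative B-score means stronger Kir2.1 block with less thallium influx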
# TRPC4 potent: allosterically enhances the mouse TRPC4 cation channel | 310,000 compounds, 0.42% hits | HEK293 TRPC4beta/mu-opioid, DAMGO EC20, Fluo-4 Ca2+ flux; stronger effect = higher value | AID 2227 | Q9QUQ5 | B-score at 10 µM;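 active = B-score of calcium response area above 5 SD of library B-scores, with initial fluorescence ratio within 5 SD of library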;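 note: B-score of integrated fluorescence ratio over time as area under calcium response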
# TRPC6 act: activates the mouse TRPC6 cation channel; B-score at 10 µM; 310,000 compounds, 0.13% hits; AID 2550; HEK293-TRPC6 membrane potential dye fluorescence; stronger effect = higher value;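 active = B-score of the integrated fluorescence ratio above library mean plus 3 SD, and starting fluorescence ratio within library mean plus 5 SD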;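 note: higher score means more depolarization so channel activation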
# TRPC4 act: activators of mouse TRPC4 channel. HEK293 TRPC4beta/mu-opioid, Fluo4 calcium fluorescence; stronger effect = higher value. B-score at 10 µM. 310,000 compounds, 0.49% hits. AID 2237;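 active = B-score above 5 SD of library B-scores, and initial fluorescence ratio not above library mean plus 5 SD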;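 note: positive B-score marks a calcium rise read as TRPC4 activation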
#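 System – HEK293 cells stably co-expressing mouse TRPC4beta and mu-opioid receptor · Signal – Fluo4 calcium-sensitive dye fluorescence, kinetic, 1 Hz baseline · Benchmarks – buffer (low) and maximal DAMGO (high) · Read-out – B score of integrated fluorescence ratio per well · Incubation – dye loading 45 min room temperature, 110 s kinetic read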
# TRPC6 inhibitor: blocks the mouse TRPC6 cation channel; Q61143; HEK293-TRPC6, membrane potential dye, ACh-evoked depolarization; stronger effect = lower value; B-score at 10 µM; 310,000 compounds, 1.1% hits; AID 2553;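 active = B-score under library mean minus 3 SD, initial fluorescence not abnormally high, positive integrated signal ratio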;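 note: B-score derived from integrated fluorescence ratio over the kinetic read; more negative B-score means stronger inhibition of depolarization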
# TRPC4 inh: TRPC4 (mouse) channel inhibition; AID 2247; B-score at 10 µM; 300,000 compounds, 0.39% hits; HEK293 TRPC4beta/mu-opioid, DAMGO-evoked Fluo4 calcium flux; stronger effect = lower value;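 active = B-score over 3 SD under the library average, no early fluorescence shift, positive overall ratio signal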
#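 System: stable TRPC4beta/mu-opioid receptor HEK293 cells; Dosing: single-point compound dosing; Measured by: Fluo4 Ca2+ flux fluorescence; Read-out basis: per-well B score of integrated baseline-normalized Fluo4 ratio.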
# The depositor's hits bear a star; i = inactive.
SMILES,Kir21 inh,TRPC4 potent,TRPC6 act,TRPC4 act,TRPC6 inhibitor,TRPC4 inh
COc1ccc(N2C(=O)[C@@H]3[C@H](C2=O)[C@H](C(=O)c2ccc(OC(C)=O)cc2)N2N=CC=C[C@@H]32)cc1,-4.8*,i,i,i,i,i
C=CCn1c(SCC(=O)c2ccc(NS(=O)(=O)c3ccccc3)cc2)nnc1-c1cccs1,-0.1,18*,i,i,i,i
Cc1ccc(/C=C(\C#N)C(=O)NCC2CCCO2)o1 (stereo not given),-1.1,i,i,55*,i,i
Cc1ccccc1CN(C)CC(=O)Nc1ccccc1Oc1ccccc1,0.25,i,i,i,i,i
O=C(Nc1cc(Cl)cc(Cl)c1)C1CCCC1,-0.2,i,i,i,i,i
CCc1ccc2nc3nc(C)cc(C)c3c(N)c2c1,-1.8,i,i,i,i,-6*
CN(C)CCCNc1cc(C(C)(C)C)nc2c(-c3ccccc3)cnn12,-4.8*,i,i,i,i,i
O=C(NCc1ccccc1)C1=C[C@H](c2ccc3c(c2)OCO3)C[C@H](OCc2ccc(CO)cc2)O1,-0.64,i,i,211*,i,-6*
CCCc1nc2ccccc2c(NC(=O)CN(CC)CC)c1CC,0.81,i,i,i,i,i
O=C(/C=C/c1ccc(O)cc1)c1ccccc1,0.83,i,i,i,i,i
Cc1c(C(=O)NC2CCN(Cc3ccccc3)C2)oc2c(Cl)cccc12 (stereo not given),-9.9*,i,i,i,i,i
COc1ccc(N(C)S(=O)(=O)c2cccc(C(=O)NCC(c3cccs3)N(C)C)c2)cc1 (stereo not given),-0.18,i,i,i,i,-6*
Cc1ccc(N=Cc2c(O)c3ccccc3oc2=O)cc1F,-2.1,i,i,i,i,i
C[C@H]1CCC[C@@]2(O[C@H](CCO)C[C@H](O)[C@H]2O)O1,0.01,i,i,i,i,i
CC(C)c1ccc(NC(=O)N(CCc2nc3ccccc3[nH]2)C2CCCC2)cc1,1.5,i,i,75*,i,-7*
O=C(Nc1ccon1)Nc1cc(Cl)ccc1Cl,-0.79,i,i,i,i,i
Cn1c(=O)c2c(nc(CN3CCc4ccccc4C3)n2Cc2ccc(F)cc2)n(C)c1=O,1.4,23*,i,i,i,i
CCOc1ccc(CCNC(=O)CSCc2ccc(C)cc2)cc1OCC,-6*,i,i,i,i,i
C=CCn1c(SCC(=O)NC2CC2)nnc1C1CC1,0.6,i,i,i,i,i
Cn1c(=O)c2c(ncn2CC(=O)N2CCN(C(=O)c3ccco3)CC2)n(C)c1=O,0.96,i,i,i,i,i
CN(Cc1ccccc1)C(=O)c1nc2ccccn2c1CN1CCC(N2CCOCC2)CC1,0.51,i,i,i,i,i
O=C(COc1ccc(F)cc1Br)N1CCN(c2ncccn2)CC1,-0.04,i,i,i,i,i
CN(Cc1nc(-c2ccccc2)no1)C1CCOCC1,1.1,i,i,i,i,i
COc1ccccc1NC(=O)CSc1nnnn1-c1ccccc1F,0.51,i,i,73*,i,i
CCc1cc(CC)c(/C=N/NC(N)=O)c(CC)c1,-7.3*,i,i,i,i,i
SMILES,Kir21 inh,TRPC4 potent,TRPC6 act,TRPC4 act,TRPC6 inhibitor,TRPC4 inh
CCOc1ccccc1N(CC(=O)NCCSc1ccccc1)S(C)(=O)=O,-1.1,i,i,i,i,i
COc1cccc(-c2cc(C(=O)NCCCN3CCOCC3)no2)c1,-1.6,i,i,i,i,i
CN1CCc2c1nc1ccccc1c2N (tested in a mixture with another compound),-0.62,i,i,i,i,i
Cc1cc(C)c2c(n1)SCC(=O)N2CC(=O)Nc1cc(F)ccc1F,-0.02,i,i,i,i,i
O=C(CCc1ccccc1)Nc1ccnn1C1CCN(C/C=C/c2ccccc2)CC1,-0.73,i,i,i,i,-6*
CCOc1ccc(/C=C2\SC(=S)N(CCCC(=O)NCCCN3CCOCC3)C2=O)cc1,-1.1,i,i,i,i,i
CN(CCOC(=O)CN1C(=O)c2ccccc2C1=O)C1=NS(=O)(=O)c2ccccc21,0.2,i,i,i,i,i
CCc1ccccc1NC1=NCC(=O)N1Cc1ccc(OC)cc1,-4.9*,i,i,i,i,i
Cc1ccc(C(=O)N2CCN(Cc3ccc4c(c3)OCO4)CC2)c(Cl)c1,0.15,i,i,i,i,i
Cc1ccc(S(=O)(=O)CCC(=O)c2cccc([N+](=O)[O-])c2)cc1,-9.5*,i,i,i,i,i
COc1ccc(CN2CCN(Cc3ccc(C(F)(F)F)cc3)CC2)c(OC)c1,-2.4,i,i,i,i,-6*
CC(C)C(NC(=O)c1ccc(C(C)(C)C)cc1)C(=O)NCC(c1ccccc1)N(C)C (stereo not given),-2.1,i,i,i,i,-7*
CN1CCN(c2sc(S(C)(=O)=O)nc2S(=O)(=O)c2ccc(Cl)cc2)CC1,-0.8,i,i,i,i,i
CCOC(=O)CNC(=O)COc1coc(CN2CCN(c3ccc(F)cc3)CC2)cc1=O,0.04,i,i,i,i,i
O=c1[nH]ccc2c(O)cccc12,0.69,i,i,i,i,i
COc1ccccc1Oc1nc(C)c(C(C)=O)cc1C#N,2.3,12*,i,i,i,i
CCCCCCCNC(=O)COc1ccc2c(c1)C(=O)CC(C)(C)O2,-1.3,i,i,i,i,-5*

# Screening results as filed in PubChem.
